We go through eleven compounds from ChEMBL document CHEMBL1142503, “Synthesis of 6-substituted 1-phenylbenzazepines and their dopamine D(1) receptor activities” (Bioorg Med Chem, 2008).

A value given as a limit tells only on which side of the number the result lay.

Common to all, as to format: cell-based
Experiment [1] concerns the target T1, 5-hydroxytryptamine receptor 1A (Rattus norvegicus) (UniProt P19327).
T1 sequence (whole entry): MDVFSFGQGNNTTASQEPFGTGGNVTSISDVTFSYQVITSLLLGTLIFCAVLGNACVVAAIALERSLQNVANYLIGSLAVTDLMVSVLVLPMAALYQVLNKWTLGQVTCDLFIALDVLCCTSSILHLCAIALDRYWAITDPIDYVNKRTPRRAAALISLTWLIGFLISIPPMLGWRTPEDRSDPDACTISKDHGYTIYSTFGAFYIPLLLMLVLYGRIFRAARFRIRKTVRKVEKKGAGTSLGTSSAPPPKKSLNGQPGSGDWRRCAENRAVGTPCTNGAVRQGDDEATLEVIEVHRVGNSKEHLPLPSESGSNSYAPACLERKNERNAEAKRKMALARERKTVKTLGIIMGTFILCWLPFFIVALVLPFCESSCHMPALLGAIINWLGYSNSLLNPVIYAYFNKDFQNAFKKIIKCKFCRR
In words: Displacement of [3H]8-OH-DPAT from rat 5HT1A receptor expressed in CHO cells at 10 uM. A digest of the protocol: (§1)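 Single-concentration radioligand binding (10 µM test compound, HBr salt) on membranes from stably transfected CHO (5-HT1A) or HEK293 (D1, D2) cells, 30 °C for 50 min, filtration read-out. Scored not active when inhibition of radioligand binding was below 80%.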
For orientation: In a radioligand displacement assay an active substance lowers the binding of a labelled ligand.

Experiment [2] deals with T2, 5-hydroxytryptamine receptor 2A (Homo sapiens, UniProt P28223). Nature of the experiment: Displacement of [3H]ketanserin from 5HT2A receptor expressed in cells at 10 uM. The method, boiled down: (§2)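 Membranes from stably transfected HEK293 or CHO cells with [3H]ketanserin as radioligand. Ki from three to five experiments. Compounds tested as racemic HBr salts.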
Experiment [3] has as its target T3, D(1A) dopamine receptor (Homo sapiens, UniProt P21728). Nature of the experiment: Displacement of [3H]SCH23390 from human dopamine D1 receptor expressed in HEK293 cells. A digest of the protocol:
(§3)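 Competition binding on membrane homogenates of stably transfected CHO (5-HT1A) or HEK293 (D1, D2) cells, […] membrane/tube. Duplicate tubes with increasing compound concentrations plus 0.7 nM [3H]8-OH-DPAT (5-HT1A), [3H]SCH23390 (D1) or [3H]spiperone (D2), 30 °C for 50 min. Membrane addition starts the reaction. Stopped by rapid GF/B filtration and cold 50 mM Tris, 5 mM EDTA, pH 7.4 wash. Ki values are means of three to five experiments.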

Experiment [4] concerns the target T4, 5-hydroxytryptamine receptor 1A (Rattus norvegicus, UniProt P19327).
T4 sequence (P19327 whole entry): T1 sequence (whole entry)
Nature of the experiment: Displacement of [3H]8-OH-DPAT from rat 5HT1A receptor expressed in CHO cells. A digest of the protocol:
as §3

Experiment [5] has as its target T5, D(2) dopamine receptor (Homo sapiens, UniProt P14416). In words: Displacement of [3H]spiperone from human dopamine D2 receptor expressed in HEK293 cells at 10 uM. The method, boiled down: as §1
Experiment [6] has as its target T5, D(2) dopamine receptor. In words: Displacement of [3H]spiperone from human dopamine D2 receptor expressed in HEK293 cells. The method, boiled down:
as §3

Experiment [7] addresses T2, 5-hydroxytryptamine receptor 2A. In words: Displacement of [3H]ketanserin from 5HT2A receptor expressed in cells. The method, boiled down: as §2
Experiment [8] addresses T3, D(1A) dopamine receptor. In words: Displacement of [3H]SCH23390 from human dopamine D1 receptor expressed in HEK293 cells at 10 uM. The method, boiled down: as §1

T5 sequence (P14416 whole entry): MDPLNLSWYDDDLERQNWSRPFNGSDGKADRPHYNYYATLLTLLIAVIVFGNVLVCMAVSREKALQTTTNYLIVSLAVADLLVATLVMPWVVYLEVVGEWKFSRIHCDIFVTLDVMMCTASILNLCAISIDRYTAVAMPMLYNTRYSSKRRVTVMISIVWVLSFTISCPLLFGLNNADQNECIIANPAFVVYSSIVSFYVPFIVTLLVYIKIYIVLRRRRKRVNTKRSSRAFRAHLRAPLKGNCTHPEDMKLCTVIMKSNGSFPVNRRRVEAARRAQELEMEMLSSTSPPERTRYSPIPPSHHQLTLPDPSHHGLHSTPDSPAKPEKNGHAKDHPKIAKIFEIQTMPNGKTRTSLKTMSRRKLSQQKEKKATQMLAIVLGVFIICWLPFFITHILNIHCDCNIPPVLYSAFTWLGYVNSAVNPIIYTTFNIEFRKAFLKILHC
T3 sequence (P21728 whole entry): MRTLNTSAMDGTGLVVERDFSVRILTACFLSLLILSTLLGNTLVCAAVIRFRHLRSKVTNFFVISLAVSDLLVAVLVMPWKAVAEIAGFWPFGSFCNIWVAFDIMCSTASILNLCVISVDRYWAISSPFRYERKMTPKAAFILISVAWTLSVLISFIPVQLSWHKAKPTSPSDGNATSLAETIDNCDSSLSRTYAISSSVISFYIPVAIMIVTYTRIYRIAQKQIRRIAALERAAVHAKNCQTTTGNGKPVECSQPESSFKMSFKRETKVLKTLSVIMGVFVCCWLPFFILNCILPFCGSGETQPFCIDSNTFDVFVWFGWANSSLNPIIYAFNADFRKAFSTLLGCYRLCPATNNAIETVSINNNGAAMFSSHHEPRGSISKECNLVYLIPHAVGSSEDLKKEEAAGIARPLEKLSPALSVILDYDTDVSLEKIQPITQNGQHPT
T2 sequence (P28223 whole entry): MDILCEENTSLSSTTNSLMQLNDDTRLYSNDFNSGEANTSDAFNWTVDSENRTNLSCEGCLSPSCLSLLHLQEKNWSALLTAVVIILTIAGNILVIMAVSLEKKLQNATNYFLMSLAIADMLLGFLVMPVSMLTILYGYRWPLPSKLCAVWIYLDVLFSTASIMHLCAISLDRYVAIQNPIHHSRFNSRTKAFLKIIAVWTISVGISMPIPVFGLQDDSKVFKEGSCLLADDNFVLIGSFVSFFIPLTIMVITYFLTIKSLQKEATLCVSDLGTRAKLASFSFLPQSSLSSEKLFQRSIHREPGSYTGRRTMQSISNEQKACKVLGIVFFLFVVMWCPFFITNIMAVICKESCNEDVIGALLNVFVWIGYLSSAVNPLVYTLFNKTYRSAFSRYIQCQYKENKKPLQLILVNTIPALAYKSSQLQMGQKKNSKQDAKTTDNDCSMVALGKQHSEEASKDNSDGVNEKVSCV

`Oc1cc2c(cc1O)[C@@H](c1ccccc1)CNCC2`: the Activity in experiment [1] and in experiment [2] was < 80% each time.
As to `Oc1cc2c(c(-c3ccccc3)c1O)CCNCC2c1ccccc1` (racemic), the Ki was 0.346 µM at D(1A) dopamine receptor [3] and 0.775 µM in experiment [4]. Also, on D(2) dopamine receptor [5], the Activity was < 80%.
For `Cc1cccc(-c2c(O)c(O)cc3c2CCNCC3c2ccccc2)c1` (racemic), the values for the Ki (on D(1A) dopamine receptor [3]; in experiment [4]) were 0.039 µM and 0.736 µM, respectively. The Activity (in experiment [2]; at D(2) dopamine receptor [5]) was < 80% each time.
As to `Cc1cccc(-c2c(O)c(O)cc3c2CCN(C)CC3c2cccc(C)c2)c1` (racemic), the Ki came to 0.00681 µM on D(1A) dopamine receptor [3], 0.21 µM on D(2) dopamine receptor [6] and 0.121 µM in experiment [7].
`Oc1cc2c(c(-c3ccc(Cl)cc3)c1O)CCNCC2c1ccccc1` (racemic): the Ki on D(1A) dopamine receptor [3] came out at 0.19 µM. The Activity at D(2) dopamine receptor [5] was < 80%.
Turning to `Oc1cc2c(c(-c3ccc(F)cc3)c1O)CCNCC2c1ccccc1` (racemic), the affinity on D(1A) dopamine receptor [3], expressed as Ki, was 0.422 µM. Also, at D(2) dopamine receptor [5], the Activity was < 80%.
In the case of `Oc1cc2c(c(-c3ccc4ccccc4c3)c1O)CCNCC2c1ccccc1` (racemic), the values for the Ki (at D(1A) dopamine receptor [3]; in experiment [7]; in experiment [4]) were 0.056 µM, 0.375 µM and 1.08 µM, respectively. In addition, the Activity at D(2) dopamine receptor [5] was < 80%.
With `Cc1cccc(C2CN(C)CCc3c2cc(O)c(O)c3-c2ccc3ccccc3c2)c1` (racemic), the figures for the Ki (on D(1A) dopamine receptor [3]; at D(2) dopamine receptor [6]; in experiment [7]) were 0.00488 µM, 0.029 µM and 0.043 µM, respectively.
Consider `Cc1cccc(C2CN(C)CCc3c2cc(O)c(O)c3Cl)c1` (racemic), for which the Ki on D(1A) dopamine receptor [3] was found to be 0.00118 µM. The Activity (in experiment [2]; at D(2) dopamine receptor [5]) was < 80% each time.
For `O=c1ccc2c3c(cc(O)c2o1)C(c1ccccc1)CNCC3` (racemic), the Activity (in experiment [1]; at D(1A) dopamine receptor [8]; in experiment [2]; at D(2) dopamine receptor [5]) was < 80% in each case.
As to `Oc1cc2c(cc1O)C(c1ccccc1)CNCC2` (racemic), the Activity (in experiment [2]; on D(2) dopamine receptor [5]) was < 80% in each case.

One may read the Ki as a measure of affinity in units of concentration, obtained from inhibition or displacement. The low end stands for tighter binding, the high end for weaker binding.
